Broadly, the MIC is the smallest concentration in the dilution series that meets the test's criterion for growth inhibition. The low end stands for inhibition by little substance, the high end for a need for much substance.

Common to all, as to format: functional
The subject of test [1] is Penicillium italicum. As to the kind of experiment: Antifungal activity against Penicillium italicum ATCC 48114 at 5 mg/mL by diffusion agar method. The following applies: read-out: IZ. In short, it runs like this: (§1)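 Agar diffusion. Compounds and standard drugs were dissolved in DMSO at 5 mg/mL and diluted to 5, 2.5 and 1 mg/mL. Hundred microlitres of each concentration was applied. Inhibition was scored against the control: 0.1–0.5 cm beyond control = +, 0.6–1.0 cm = ++, 1.0–1.5 cm = +++, 0 = not detected.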

For test [2], the system named is Escherichia coli. Put plainly: Antibacterial activity against Escherichia coli ATCC 23556 by broth dilution method. In short, it runs like this:
(§2)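 MIC by twofold serial broth dilution. Compounds were dissolved in DMSO at 1.6 mg/mL as stock. Dilutions in Mueller–Hinton broth and Sabouraud dextrose broth ran from 800 down to 0.78. Inoculated broth containing DMSO alone at the same dilutions served as control. Gentamycin and griseofulvin were the reference drugs.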
(Dilution methods test growth across graded concentrations, often in twofold steps.)

Test [3] relates to Escherichia coli. As to the kind of experiment: Antibacterial activity against Escherichia coli ATCC 23556 at 5 mg/mL by diffusion agar method. The following applies: read-out: IZ. A digest of the protocol: as §1
For test [4], the system named is Staphylococcus aureus. As to the kind of experiment: Antibacterial activity against Staphylococcus aureus ATCC 25923 by broth dilution method. A digest of the protocol: as §2
Test [5] deals with Penicillium italicum. Put plainly: Antifungal activity against Penicillium italicum ATCC 48114 by broth dilution method. In short, it runs like this:
as §2

In test [6] the test system is Staphylococcus aureus. As to the kind of experiment: Antibacterial activity against Staphylococcus aureus ATCC 25923 at 5 mg/mL by diffusion agar method. Particulars: read-out: IZ. In short, it runs like this: as §1
Test [7] has as its system Bacillus subtilis. As to the kind of experiment: Antibacterial activity against Bacillus subtilis ATCC 6633 at 5 mg/mL by diffusion agar method. The following applies: read-out: IZ. A digest of the protocol: as §1
The test system of test [8] is Pseudomonas aeruginosa. As to the kind of experiment: Antibacterial activity against Pseudomonas aeruginosa ATCC 10145 by broth dilution method. In short, it runs like this:
(§3)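 MIC by twofold serial broth dilution. Compounds were dissolved in DMSO as a 1.6 mg/mL stock and diluted in Mueller-Hinton broth or Sabouraud dextrose broth to 800, 400, 200, 100, 50, 25, 12.5, 6.25, 3.12, 1.56 and 0.78. A control of inoculated broth with DMSO alone at the same dilutions was included. Gentamycin and griseofulvin served as reference drugs.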

Test [9] has as its system Bacillus subtilis. As to the kind of experiment: Antibacterial activity against Bacillus subtilis ATCC 6633 at 1 mg/mL by diffusion agar method. Particulars: read-out: IZ. A digest of the protocol:
as §1

Test [10] concerns Syncephalastrum racemosum. As to the kind of experiment: Antifungal activity against Syncephalastrum racemosum ATCC 18192 at 5 mg/mL by diffusion agar method. Particulars: read-out: IZ. In short, it runs like this: as §1
Test [11] relates to Penicillium italicum. Put plainly: Antifungal activity against Penicillium italicum ATCC 48114 at 2.5 mg/mL by diffusion agar method. The following applies: read-out: IZ. In short, it runs like this: as §1
The test system of test [12] is Staphylococcus aureus. As to the kind of experiment: Antibacterial activity against Staphylococcus aureus ATCC 25923 at 2.5 mg/mL by diffusion agar method. Particulars: read-out: IZ. In short, it runs like this: as §1
For test [13], the system named is Escherichia coli. Put plainly: Antibacterial activity against Escherichia coli ATCC 23556 at 2.5 mg/mL by diffusion agar method. Particulars: read-out: IZ. In short, it runs like this: as §1
Test [14] deals with Pseudomonas aeruginosa. As to the kind of experiment: Antibacterial activity against Pseudomonas aeruginosa ATCC 10145 at 1 mg/mL by diffusion agar method. The following applies: read-out: IZ. A digest of the protocol: as §1
Test [15] deals with Aspergillus fumigatus. Put plainly: Antifungal activity against Aspergillus fumigatus ATCC 96918 at 1 mg/mL by diffusion agar method. Particulars: read-out: IZ. A digest of the protocol:
as §1

For test [16], the system named is Syncephalastrum racemosum. Put plainly: Antifungal activity against Syncephalastrum racemosum ATCC 18192 at 2.5 mg/mL by diffusion agar method. Particulars: read-out: IZ. In short, it runs like this: as §1
In test [17] the test system is Staphylococcus aureus. Put plainly: Antibacterial activity against Staphylococcus aureus ATCC 25923 at 1 mg/mL by diffusion agar method. The following applies: read-out: IZ. A digest of the protocol:
as §1

Test [18] relates to Pseudomonas aeruginosa. Put plainly: Antibacterial activity against Pseudomonas aeruginosa ATCC 10145 at 2.5 mg/mL by diffusion agar method. The following applies: read-out: IZ. In short, it runs like this:
as §1

The test system of test [19] is Aspergillus fumigatus. Put plainly: Antifungal activity against Aspergillus fumigatus ATCC 96918 at 2.5 mg/mL by diffusion agar method. The following applies: read-out: IZ. In short, it runs like this: as §1
Test [20] concerns Syncephalastrum racemosum. Put plainly: Antifungal activity against Syncephalastrum racemosum ATCC 18192 by broth dilution method. In short, it runs like this:
as §2

Test [21] relates to Bacillus subtilis. As to the kind of experiment: Antibacterial activity against Bacillus subtilis ATCC 6633 by broth dilution method. In short, it runs like this: as §3
Test [22] deals with Bacillus subtilis. Put plainly: Antibacterial activity against Bacillus subtilis ATCC 6633 at 2.5 mg/mL by diffusion agar method. Particulars: read-out: IZ. A digest of the protocol:
as §1

The subject of test [23] is Aspergillus fumigatus. Put plainly: Antifungal activity against Aspergillus fumigatus ATCC 96918 at 5 mg/mL by diffusion agar method. The following applies: read-out: IZ. In short, it runs like this:
as §1

For test [24], the system named is Aspergillus fumigatus. As to the kind of experiment: Antifungal activity against Aspergillus fumigatus ATCC 96918 by broth dilution method. A digest of the protocol: as §2
The subject of test [25] is Pseudomonas aeruginosa. Put plainly: Antibacterial activity against Pseudomonas aeruginosa ATCC 10145 at 5 mg/mL by diffusion agar method. Particulars: read-out: IZ. A digest of the protocol: as §1
Test [26] relates to Candida albicans. Put plainly: Antimicrobial activity against Candida albicans ATCC 14053 at 2.5 mg/mL by diffusion agar method. The following applies: read-out: IZ. A digest of the protocol:
as §1

In test [27] the test system is Candida albicans. Put plainly: Antimicrobial activity against Candida albicans ATCC 14053 at 1 mg/mL by diffusion agar method. Particulars: read-out: IZ. A digest of the protocol:
as §1

For test [28], the system named is Candida albicans. As to the kind of experiment: Antimicrobial activity against Candida albicans ATCC 14053 at 5 mg/mL by diffusion agar method. The following applies: read-out: IZ. In short, it runs like this: as §1
Test [29] deals with Escherichia coli. As to the kind of experiment: Antibacterial activity against Escherichia coli ATCC 23556 at 1 mg/mL by diffusion agar method. The following applies: read-out: IZ. A digest of the protocol:
as §1

For test [30], the system named is Candida albicans. As to the kind of experiment: Antimicrobial activity against Candida albicans ATCC 14053 by broth dilution method. A digest of the protocol: as §2
In test [31] the test system is Penicillium italicum. Put plainly: Antifungal activity against Penicillium italicum ATCC 48114 at 1 mg/mL by diffusion agar method. The following applies: read-out: IZ. In short, it runs like this:
as §1

The test system of test [32] is Syncephalastrum racemosum. Put plainly: Antifungal activity against Syncephalastrum racemosum ATCC 18192 at 1 mg/mL by diffusion agar method. The following applies: read-out: IZ. In short, it runs like this:
as §1

In brackets after ≈: the same amount, converted by molar mass.

With `CC(=O)O[C@@H]1[C@@H](OC(C)=O)[C@H](n2nc3sc(-c4ccc(Cl)cc4)nn3c2=S)OC[C@@H]1OC(C)=O`, the zone of inhibition at 5000 µg/mL in the test with Penicillium italicum [1], in the test with Escherichia coli [3] and in the test with Staphylococcus aureus [6] was 1 mm throughout. Besides, the MIC with Escherichia coli [2], with Staphylococcus aureus [4] and against Penicillium italicum [5] was over 1600 µg/mL throughout.
In the case of `CC(=O)O[C@@H]1[C@@H](OC(C)=O)[C@H](Sc2nnc3sc(-c4ccc(Cl)cc4)nn23)OC[C@@H]1OC(C)=O`, the zone of inhibition at 5000 µg/mL (in the test on Penicillium italicum [1]; in the test with Bacillus subtilis [7]; in test [10]; with Escherichia coli [3]; in the test with Aspergillus fumigatus [23]; with Staphylococcus aureus [6]) was 1 mm each time. For the same molecule, in the test on Pseudomonas aeruginosa [25], the zone of inhibition at 5000 µg/mL was found to be 1 mm. Also, the MIC in the test with Pseudomonas aeruginosa [8] is 12.5 µg/mL (≈ 23.7 µM); against Escherichia coli [2] it was 1600 µg/mL (≈ 3040 µM); against Staphylococcus aureus [4], 25 µg/mL (≈ 47.4 µM); against Penicillium italicum [5], 1600 µg/mL (≈ 3040 µM); in test [20] it was 1600 µg/mL (≈ 3040 µM); in the test on Bacillus subtilis [21], 25 µg/mL (≈ 47.4 µM). Besides, the MIC in the test on Aspergillus fumigatus [24] was 25 µg/mL (≈ 47.4 µM). Moreover, the zone of inhibition at 1000 µg/mL in the test with Bacillus subtilis [9], in the test on Pseudomonas aeruginosa [14], in the test on Aspergillus fumigatus [15] and in the test on Staphylococcus aureus [17] was 1 mm throughout. Besides, the zone of inhibition at 2500 µg/mL (in the test on Penicillium italicum [11]; with Staphylococcus aureus [12]; in the test with Escherichia coli [13]; in test [16]; in the test with Pseudomonas aeruginosa [18]; in the test with Aspergillus fumigatus [19]) was 1 mm in each case. Also, the zone of inhibition at 2500 µg/mL in the test on Bacillus subtilis [22] was 1 mm.
With `O=C(N[C@H](CO)[C@H](O)c1ccc([N+](=O)[O-])cc1)C(Cl)Cl` [CHLORAMPHENICOL], the zone of inhibition at 5000 µg/mL came to 10 mm in the test on Bacillus subtilis [7]; 6 mm with Escherichia coli [3]; 6 mm in the test on Candida albicans [28]; 6 mm in the test on Staphylococcus aureus [6]; 10 mm in the test on Pseudomonas aeruginosa [25]. For the same molecule, the zone of inhibition at 1000 µg/mL in the test on Bacillus subtilis [9], in the test on Candida albicans [27], in the test on Pseudomonas aeruginosa [14], with Staphylococcus aureus [17] and with Escherichia coli [29] was 6 mm throughout. Moreover, the zone of inhibition at 2500 µg/mL in the test on Candida albicans [26] was 6 mm; in the test on Staphylococcus aureus [12] it was 6 mm; in the test with Escherichia coli [13], 6 mm; with Pseudomonas aeruginosa [18], 10 mm; in the test with Bacillus subtilis [22], 10 mm.
As for `COC1=CC(=O)C[C@@H](C)[C@]12Oc1c(Cl)c(OC)cc(OC)c1C2=O` [GRISEOFULVIN], the MIC (with Candida albicans [30]; in the test on Penicillium italicum [5]; in test [20]; with Aspergillus fumigatus [24]) was 50 µg/mL (≈ 142 µM) in each case.
Turning to `CN(C/C=C/C#CC(C)(C)C)Cc1cccc2ccccc12` [TERBINAFINE], the zone of inhibition at 5000 µg/mL (in the test with Penicillium italicum [1]; in [10]; with Aspergillus fumigatus [23]) was 10 mm each time. The zone of inhibition at 2500 µg/mL (in the test on Penicillium italicum [11]; in test [16]; in the test with Aspergillus fumigatus [19]) was 10 mm throughout. Moreover, the values for the zone of inhibition at 1000 µg/mL (in the test on Aspergillus fumigatus [15]; in the test on Penicillium italicum [31]; in test [32]) were 6 mm, 6 mm and 10 mm, respectively.
For GENTAMICIN, the MIC amounted to 12.5 µg/mL against Pseudomonas aeruginosa [8], 12.5 µg/mL in the test with Escherichia coli [2], 3.12 µg/mL against Staphylococcus aureus [4] and 1.56 µg/mL against Bacillus subtilis [21].
